For 31 compounds, inhibition, IC50 and Ratio IC50 results are on record in ChEMBL document CHEMBL3797187, “Design, synthesis and biological evaluation of potent FAAH inhibitors” (Bioorg Med Chem Lett, 2016).

pIC50: −log10 of the molar value.

Data set [1] can be described thus: Cytotoxicity against human HEK293 cells assessed as growth inhibition at 10 uM after 72 hrs by MTS assay relative to control. It is filed as cell-based. The settings on record: read-out: GI. Summed up:
(§1)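 Test compounds at 10 µM on human colorectal adenocarcinoma HT29 and human embryonic kidney HEK293 cells. Cell proliferation scored colorimetrically by MTS tetrazolium reduction to formazan (NADPH-dependent oxidoreductase activity as viable-cell readout). Reported as % inhibition at 10 µM.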
(Tetrazolium assays rely on reduction of a dye to a coloured formazan, in cell work by metabolically active cells.)

Data set [2] deals with T1, Fatty-acid amide hydrolase 1 (Homo sapiens) (UniProt O00519).
T1 sequence (whole entry): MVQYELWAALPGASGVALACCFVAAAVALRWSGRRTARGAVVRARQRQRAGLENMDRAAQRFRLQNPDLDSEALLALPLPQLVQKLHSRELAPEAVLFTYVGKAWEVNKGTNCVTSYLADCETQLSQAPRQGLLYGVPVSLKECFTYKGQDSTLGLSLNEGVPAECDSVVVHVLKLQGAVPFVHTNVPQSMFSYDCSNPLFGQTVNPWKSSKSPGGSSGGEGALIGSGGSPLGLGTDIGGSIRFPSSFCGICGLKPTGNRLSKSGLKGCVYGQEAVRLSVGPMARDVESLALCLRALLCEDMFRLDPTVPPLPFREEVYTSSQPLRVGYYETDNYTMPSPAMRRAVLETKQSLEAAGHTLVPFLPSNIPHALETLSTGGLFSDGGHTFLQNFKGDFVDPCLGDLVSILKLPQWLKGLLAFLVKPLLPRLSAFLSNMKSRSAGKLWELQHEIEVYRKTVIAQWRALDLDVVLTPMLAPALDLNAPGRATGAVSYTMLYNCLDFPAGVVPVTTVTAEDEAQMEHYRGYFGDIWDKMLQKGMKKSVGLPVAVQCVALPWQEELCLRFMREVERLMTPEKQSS
Kind of data set: Inhibition of human recombinant FAAH expressed in sf21 cells using AMC-AA as substrate at 10 uM preincubated for 15 mins followed by substrate addition measured after 2 hrs by spectrophotometric analysis relative to control. An outline of the steps: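 Human recombinant FAAH expressed in SF21 cells, 4 U/mL, preincubated 15 min with compound at 37 °C in Tris buffer pH 9. Hydrolysis of the fluorogenic substrate AMC-arachidonamide then measured. Single-point screen at 10 µM as % inhibition. IC50 from concentration-response, mean ± SEM of three experiments performed in duplicate.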

A short description of data set [3]: Cytotoxicity against human HT-29 cells assessed as growth inhibition at 10 uM after 72 hrs by MTS assay relative to control. The data set is classed as cell-based. The settings on record: read-out: GI. Summed up:
as §1

For data set [4], the target named is T2, Fatty-acid amide hydrolase 1 (Homo sapiens, UniProt O00519).
T2 sequence (O00519 whole entry): T1 sequence (whole entry)
In words: Inhibition of human recombinant FAAH expressed in sf21 cells using AMC-AA as substrate preincubated for 15 mins followed by substrate addition measured after 2 hrs by spectrophotometric analysis. Summed up: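 Human recombinant FAAH expressed in SF21 cells, 4 U/mL, preincubated 15 min with compound at 37 °C in Tris buffer pH 9. Hydrolysis of the fluorogenic substrate AMC-arachidonamide then measured. IC50 from concentration-response, mean ± SEM of three experiments performed in duplicate.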

The target in data set [5] is T1, Fatty-acid amide hydrolase 1 (Homo sapiens). In words: Potency index, ratio of 5-(4-Pentyloxy-phenyl)-isoxazole-3-carboxylic acid adamantan-1-ylamide IC50 to compound IC50 for human recombinant FAAH expressed in sf21 cells.

What is called pIC50 is −log10 of the IC50, conventionally taken in molar units. Take `O=C(NC12CC3CC(CC(C3)C1)C2)c1cc(-c2ccc(-c3cccc(CN4CCOCC4)c3)cc2)on1`: the inhibition at 72 h, 10 µM worked out at 38% in data set [1] and 0% in data set [3]. The inhibition in data set [2] was 69%. Moreover, the pIC50 in data set [4] was 6.08.

As for `O=C(NC12CC3CC(CC(C3)C1)C2)c1cc(-c2ccc(-c3cccc(C(=O)N4CCOCC4)c3)cc2)on1`, the inhibition at 72 h, 10 µM in data set [1] came to 54%; in data set [3], 10%. Besides, the inhibition in data set [2] turned out to be 49%.

Take `CC(=O)c1cccc(-c2ccc(-c3cc(C(=O)NC45CC6CC(CC(C6)C4)C5)no3)cn2)c1`: the inhibition at 72 h, 10 µM was 18% in data set [1] and 0% in data set [3]. Besides, the inhibition in data set [2] was found to be 22%.

Turning to `COc1ccc(-c2ccc(-c3cc(C(=O)NC45CC6CC(CC(C6)C4)C5)no3)cc2)cc1OC`, the inhibition at 72 h, 10 µM was 29% in data set [1] and 7% in data set [3]. The inhibition in data set [2] was determined as 14%.

As for `CC(=O)c1ccc(-c2ccc(-c3cc(C(=O)NC45CC6CC(CC(C6)C4)C5)no3)cc2)cc1`, the inhibition at 72 h, 10 µM in data set [1] turned out to be 5%; in data set [3] it was 4%. Besides, in data set [2], the inhibition is 18%.

As to `NC(=O)c1cccc(-c2cccc(OC(=O)NC3CCCCC3)c2)c1` [URB-597], the inhibition at 72 h, 10 µM in data set [1] and in data set [3] was 0% throughout. For the same compound, in data set [2], the inhibition came out at 98%.

`CN1CCN(Cc2ccc(-c3ccc(-c4cc(C(=O)NC56CC7CC(CC(C7)C5)C6)no4)cc3)cc2)CC1`: the inhibition at 72 h, 10 µM in data set [1] was found to be 89%; in data set [3] it was 90%. Further, the inhibition in data set [2] was 41%.

`O=C(NC12CC3CC(CC(C3)C1)C2)c1cc(-c2ccc(-c3ccncc3)cc2)on1`: the inhibition at 72 h, 10 µM in data set [1] was 9%; in data set [3], 1%. For the same compound, the inhibition in data set [2] came to 17%.

`O=C(NC12CC3CC(CC(C3)C1)C2)c1cc(-c2ccc(-c3cnc4ccccc4c3)cc2)on1`: the inhibition at 72 h, 10 µM in data set [1] is 24%; in data set [3], 0%. For the same compound, the inhibition in data set [2] was 22%.

With `CC(=O)c1cccc(-c2ccc(-c3cc(C(=O)NC45CC6CC(CC(C6)C4)C5)no3)cc2)c1`, the inhibition at 72 h, 10 µM in data set [1] was 16%; in data set [3], 1%. Besides, in data set [2], the inhibition is 56%. For the same compound, the pIC50 in data set [4] is 6.23.

For `CN1CCN(C(=O)c2cccc(-c3ccc(-c4cc(C(=O)NC56CC7CC(CC(C7)C5)C6)no4)cc3)c2)CC1`, the inhibition at 72 h, 10 µM in data set [1] came out at 47%; in data set [3], 55%. In data set [2], the inhibition was determined as 44%.

Take `O=C(NC12CC3CC(CC(C3)C1)C2)c1cc(-c2ccc(-c3ccc(C(=O)N4CCOCC4)cc3)nc2)on1`: the inhibition at 72 h, 10 µM in data set [1] is 10%; in data set [3] it was 0%. Also, the inhibition in data set [2] was 12%.

Regarding `COc1cccc(-c2ccc(-c3cc(C(=O)NC45CC6CC(CC(C6)C4)C5)no3)cc2)c1`, the values for the inhibition at 72 h, 10 µM in data set [1] and in data set [3] were 20% and 0%, respectively. Moreover, the inhibition in data set [2] was determined as 58%. Besides, in data set [4], the pIC50 was 6.14.

Turning to `O=C(NC12CC3CC(CC(C3)C1)C2)c1cc(-c2ccc(-c3ccc(CN4CCOCC4)cc3)cc2)on1`, the values for the inhibition at 72 h, 10 µM in data set [1] and in data set [3] were 20% and 0%, respectively. Moreover, the inhibition in data set [2] came out at 16%.

Take `NC(=O)c1cccc(-c2ccc(-c3cc(C(=O)NC45CC6CC(CC(C6)C4)C5)no3)cc2)c1`: the inhibition at 72 h, 10 µM in data set [1] turned out to be 3%; in data set [3], 0%. In addition, the inhibition in data set [2] is 11%.

Take `COc1cc(-c2ccc(-c3cc(C(=O)NC45CC6CC(CC(C6)C4)C5)no3)cc2)cc(OC)c1OC`: the inhibition at 72 h, 10 µM was determined as 32% in data set [1] and 6% in data set [3]. The inhibition in data set [2] worked out at 42%.

With `CC(=O)c1ccc(-c2ccc(-c3cc(C(=O)NC45CC6CC(CC(C6)C4)C5)no3)cn2)cc1`, the results for the inhibition at 72 h, 10 µM in data set [1] and in data set [3] were 5% and 0%, respectively. Also, the inhibition in data set [2] was 13%.

Turning to `O=C(NC12CC3CC(CC(C3)C1)C2)c1cc(-c2ccc(-c3ccco3)cc2)on1`, the inhibition at 72 h, 10 µM in data set [1] worked out at 12%; in data set [3], 0%. Also, the inhibition in data set [2] is 31%.

Consider `O=C(NC12CC3CC(CC(C3)C1)C2)c1cc(-c2ccc(-c3ccc(C(=O)N4CCOCC4)cc3)cc2)on1`, for which the inhibition at 72 h, 10 µM turned out to be 23% in data set [1] and 0% in data set [3]. In addition, in data set [2], the inhibition turned out to be 24%.

As to `COc1ccccc1-c1ccc(-c2cc(C(=O)NC34CC5CC(CC(C5)C3)C4)no2)cc1`, the inhibition at 72 h, 10 µM in data set [1] was 25%; in data set [3], 2%. In addition, the inhibition in data set [2] came out at 47%.

As for `O=C(NC12CC3CC(CC(C3)C1)C2)c1cc(-c2ccc(-c3ccncc3)nc2)on1`, the inhibition at 72 h, 10 µM in data set [1] is 1%; in data set [3], 0%. Further, the inhibition in data set [2] is 23%.

As for `CN1CCN(C(=O)c2ccc(-c3ccc(-c4cc(C(=O)NC56CC7CC(CC(C7)C5)C6)no4)cn3)cc2)CC1`, the inhibition at 72 h, 10 µM in data set [1] was 3%; in data set [3] it was 0%. Moreover, the inhibition in data set [2] was 10%.

On to `CN1CCN(C(=O)c2ccc(-c3ccc(-c4cc(C(=O)NC56CC7CC(CC(C7)C5)C6)no4)cc3)cc2)CC1`, for which the inhibition at 72 h, 10 µM in data set [1] turned out to be 37%; in data set [3], 24%. Also, in data set [2], the inhibition amounted to 23%.

For `N#Cc1cccc(-c2ccc(-c3cc(C(=O)NC45CC6CC(CC(C6)C4)C5)no3)cc2)c1`, the inhibition at 72 h, 10 µM in data set [1] and in data set [3] was 0% each time. Besides, in data set [2], the inhibition is 64%. Also, the Ratio IC50 in data set [5] worked out at 2. For the same compound, the pIC50 in data set [4] was 6.62.

Consider `O=C(NC12CC3CC(CC(C3)C1)C2)c1cc(-c2ccc(-c3ccc4c(c3)OCO4)cc2)on1`, for which the inhibition at 72 h, 10 µM amounted to 9% in data set [1] and 0% in data set [3]. For the same compound, in data set [2], the inhibition was determined as 18%.

As to `O=C(NC12CC3CC(CC(C3)C1)C2)c1cc(-c2ccc(-c3ccccc3)nc2)on1`, the inhibition at 72 h, 10 µM turned out to be 14% in data set [1] and 0% in data set [3]. The inhibition in data set [2] stood at 23%.

Take `NC(=O)c1cccc(-c2ccc(-c3cc(C(=O)NC45CC6CC(CC(C6)C4)C5)no3)cn2)c1`: the inhibition at 72 h, 10 µM in data set [1] was found to be 1%; in data set [3], 14%. In data set [2], the inhibition is 20%.

With `CCCCCOc1ccc(-c2cc(C(=O)NC34CC5CC(CC(C5)C3)C4)no2)cc1`, in data set [2], the inhibition came out at 79%.

With `NC(=O)c1ccc(-c2ccc(-c3cc(C(=O)NC45CC6CC(CC(C6)C4)C5)no3)cc2)cc1`, the inhibition at 72 h, 10 µM in data set [1] was 4%; in data set [3], 0%. Moreover, the inhibition in data set [2] amounted to 10%.

With `COc1ccc(-c2ccc(-c3cc(C(=O)NC45CC6CC(CC(C6)C4)C5)no3)cc2)cc1`, the inhibition at 72 h, 10 µM in data set [1] is 2%; in data set [3], 0%. Besides, in data set [2], the inhibition amounted to 15%.

Consider `CN1CCN(Cc2cccc(-c3ccc(-c4cc(C(=O)NC56CC7CC(CC(C7)C5)C6)no4)cc3)c2)CC1`, for which the inhibition at 72 h, 10 µM in data set [1] amounted to 93%; in data set [3], 97%. Moreover, the inhibition in data set [2] is 63%. Also, in data set [4], the pIC50 is 5.95.
